Assay results published in ChEMBL document CHEMBL4689842, “EUbOPEN Chemogenomics Library wave 1” (2021).

Test system: U2OS
Assay: Multiplex assay against U2OS
Format: toxicity, cell-based
Details: human
Procedure, shortened: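 Four dyes were applied at seeding to live cells: Hoechst33342, BioTracker Green Microtubule Cytoskeleton Dye, MitoTracker Red and Annexin V Alexa Fluor 680. Imaging after compound addition used a CQ1 microscope at 37°C and 5% CO2. CellPathfinder machine-learning gating then sorted cells into Hoechst high-intensity objects or normal cells, normal cells into healthy, pyknosed or fragmented nuclei, and pyknosed cells into mitotic or apoptotic, with tubulin, mitochondrial-mass and membrane-permeability phenotypes given as per cents of healthy-nucleus cells.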

[1] = 12 h, 1 µM, compound concentration 1 uM, replicate 1
[2] = 12 h, 1 µM, compound concentration 1 uM, replicate 2
[3] = 12 h, 10 µM, compound concentration 10 uM, replicate 1
[4] = 12 h, 10 µM, compound concentration 10 uM, replicate 2
[5] = 24 h, 1 µM, compound concentration 1 uM, replicate 1
[6] = 24 h, 1 µM, compound concentration 1 uM, replicate 2
[7] = 24 h, 10 µM, compound concentration 10 uM, replicate 1
[8] = 24 h, 10 µM, compound concentration 10 uM, replicate 2
[9] = 48 h, 1 µM, compound concentration 1 uM, replicate 1
[10] = 48 h, 1 µM, compound concentration 1 uM, replicate 2
[11] = 48 h, 10 µM, compound concentration 10 uM, replicate 1
[12] = 48 h, 10 µM, compound concentration 10 uM, replicate 2

SMILES: CCCSc1nc(N[C@@H]2C[C@H]2c2ccc(F)c(F)c2)c2nnn([C@@H]3C[C@H](OCCO)[C@@H](O)[C@H]3O)c2n1 [TICAGRELOR]
- Population Apoptotic (%) [1]: 23%
- Population Fragmented Nuclei (%) [1]: 11%
- Population Healthy Nuclei (%) [1]: 74%
- Population Hoechst High Intensity Objects (%) [1]: 6%
- Population Membrane Permeable-Phenotype (%) [1]: 4%
- Population Mitochondria Different-Phenotype (%) [1]: 21%
- Population Mitotic Cells (%) [1]: 76%
- Population Normal (%) [1]: 93%
- Population Pyknosed Nuclei (%) [1]: 14%
- Population Tubulin-Different-Phenotype (%) [1]: 10%
- Total Cell Count [1]: 116
- Population Apoptotic (%) [2]: 66%
- Population Fragmented Nuclei (%) [2]: 1%
- Population Healthy Nuclei (%) [2]: 93%
- Population Hoechst High Intensity Objects (%) [2]: 5%
- Population Membrane Permeable-Phenotype (%) [2]: 5%
- Population Mitochondria Different-Phenotype (%) [2]: 18%
- Population Mitotic Cells (%) [2]: 33%
- Population Normal (%) [2]: 94%
- Population Pyknosed Nuclei (%) [2]: 4%
- Population Tubulin-Different-Phenotype (%) [2]: 13%
- Total Cell Count [2]: 82
- Population Apoptotic (%) [3]: 87%
- Population Fragmented Nuclei (%) [3]: 16%
- Population Healthy Nuclei (%) [3]: 64%
- Population Hoechst High Intensity Objects (%) [3]: 7%
- Population Membrane Permeable-Phenotype (%) [3]: 37%
- Population Mitochondria Different-Phenotype (%) [3]: 99%
- Population Mitotic Cells (%) [3]: 12%
- Population Normal (%) [3]: 92%
- Population Pyknosed Nuclei (%) [3]: 19%
- Population Tubulin-Different-Phenotype (%) [3]: 100%
- Total Cell Count [3]: 125
- Population Apoptotic (%) [4]: 75%
- Population Fragmented Nuclei (%) [4]: 7%
- Population Healthy Nuclei (%) [4]: 79%
- Population Hoechst High Intensity Objects (%) [4]: 11%
- Population Membrane Permeable-Phenotype (%) [4]: 43%
- Population Mitochondria Different-Phenotype (%) [4]: 98%
- Population Mitotic Cells (%) [4]: 25%
- Population Normal (%) [4]: 88%
- Population Pyknosed Nuclei (%) [4]: 12%
- Population Tubulin-Different-Phenotype (%) [4]: 96%
- Total Cell Count [4]: 67
- Population Apoptotic (%) [5]: 9%
- Population Fragmented Nuclei (%) [5]: 7%
- Population Healthy Nuclei (%) [5]: 84%
- Population Hoechst High Intensity Objects (%) [5]: 7%
- Population Membrane Permeable-Phenotype (%) [5]: 3%
- Population Mitochondria Different-Phenotype (%) [5]: 10%
- Population Mitotic Cells (%) [5]: 90%
- Population Normal (%) [5]: 92%
- Population Pyknosed Nuclei (%) [5]: 7%
- Population Tubulin-Different-Phenotype (%) [5]: 6%
- Total Cell Count [5]: 116
- Population Apoptotic (%) [6]: 57%
- Population Fragmented Nuclei (%) [6]: 3%
- Population Healthy Nuclei (%) [6]: 87%
- Population Hoechst High Intensity Objects (%) [6]: 2%
- Population Membrane Permeable-Phenotype (%) [6]: 4%
- Population Mitochondria Different-Phenotype (%) [6]: 20%
- Population Mitotic Cells (%) [6]: 42%
- Population Normal (%) [6]: 97%
- Population Pyknosed Nuclei (%) [6]: 8%
- Population Tubulin-Different-Phenotype (%) [6]: 11%
- Total Cell Count [6]: 81
- Population Apoptotic (%) [7]: 94%
- Population Fragmented Nuclei (%) [7]: 18%
- Population Healthy Nuclei (%) [7]: 58%
- Population Hoechst High Intensity Objects (%) [7]: 6%
- Population Membrane Permeable-Phenotype (%) [7]: 55%
- Population Mitochondria Different-Phenotype (%) [7]: 100%
- Population Mitotic Cells (%) [7]: 5%
- Population Normal (%) [7]: 93%
- Population Pyknosed Nuclei (%) [7]: 22%
- Total Cell Count [7]: 155
- Population Apoptotic (%) [8]: 83%
- Population Fragmented Nuclei (%) [8]: 7%
- Population Healthy Nuclei (%) [8]: 73%
- Population Hoechst High Intensity Objects (%) [8]: 8%
- Population Membrane Permeable-Phenotype (%) [8]: 65%
- Population Mitochondria Different-Phenotype (%) [8]: 97%
- Population Mitotic Cells (%) [8]: 16%
- Population Normal (%) [8]: 91%
- Population Pyknosed Nuclei (%) [8]: 19%
- Population Tubulin-Different-Phenotype (%) [8]: 97%
- Total Cell Count [8]: 80
- Population Apoptotic (%) [9]: 69%
- Population Fragmented Nuclei (%) [9]: 6%
- Population Healthy Nuclei (%) [9]: 87%
- Population Hoechst High Intensity Objects (%) [9]: 4%
- Population Mitochondria Different-Phenotype (%) [9]: 7%
- Population Mitotic Cells (%) [9]: 30%
- Population Normal (%) [9]: 95%
- Population Pyknosed Nuclei (%) [9]: 5%
- Population Tubulin-Different-Phenotype (%) [9]: 3%
- Total Cell Count [9]: 107
- Population Apoptotic (%) [10]: 25%
- Population Fragmented Nuclei (%) [10]: 4%
- Population Healthy Nuclei (%) [10]: 88%
- Population Hoechst High Intensity Objects (%) [10]: 3%
- Population Membrane Permeable-Phenotype (%) [10]: 2%
- Population Mitochondria Different-Phenotype (%) [10]: 12%
- Population Mitotic Cells (%) [10]: 75%
- Population Normal (%) [10]: 96%
- Population Pyknosed Nuclei (%) [10]: 6%
- Population Tubulin-Different-Phenotype (%) [10]: 9%
- Total Cell Count [10]: 74
- Population Apoptotic (%) [11]: 89%
- Population Fragmented Nuclei (%) [11]: 25%
- Population Healthy Nuclei (%) [11]: 38%
- Population Hoechst High Intensity Objects (%) [11]: 8%
- Population Membrane Permeable-Phenotype (%) [11]: 60%
- Population Mitochondria Different-Phenotype (%) [11]: 94%
- Population Mitotic Cells (%) [11]: 10%
- Population Normal (%) [11]: 91%
- Population Pyknosed Nuclei (%) [11]: 36%
- Population Tubulin-Different-Phenotype (%) [11]: 98%
- Total Cell Count [11]: 230
- Population Apoptotic (%) [12]: 71%
- Population Fragmented Nuclei (%) [12]: 17%
- Population Healthy Nuclei (%) [12]: 60%
- Population Hoechst High Intensity Objects (%) [12]: 11%
- Population Membrane Permeable-Phenotype (%) [12]: 74%
- Population Mitochondria Different-Phenotype (%) [12]: 97%
- Population Mitotic Cells (%) [12]: 28%
- Population Normal (%) [12]: 88%
- Population Pyknosed Nuclei (%) [12]: 21%
- Population Tubulin-Different-Phenotype (%) [12]: 97%
- Total Cell Count [12]: 130
